Experimental data published in ChEMBL document CHEMBL1255396, “Trailing or paradoxical growth of Candida albicans when exposed to caspofungin is not associated with microsatellite genotypes” (2010).
Values after ≈ are worked out from the molar mass of the structure shown.

Tests used:
Assay type in all cases: functional
Candida albicans [1] = assay: Antimicrobial activity against Candida albicans isolate 12 after 48 hrs by broth microdilution assay; settings: isolate 12, 48 h
Procedure, shortened: (§1)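 Sensititre YeastOne caspofungin broth microdilution, which follows the CLSI method but uses alamarBlue readout in RPMI 1640 with 2% glucose. Done in duplicate and read after 48 h at 30°C. QC strains were C. krusei ATCC 6258 and C. parapsilosis ATCC 22019. Isolates were from different patients and wards in four Marseille hospitals.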

Candida albicans [2] = assay: Antimicrobial activity against Candida albicans isolate 5 after 48 hrs by Etest method; settings: isolate 5, 48 h
Procedure, shortened: (§2)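 Caspofungin agar-diffusion Etest strips on clinical isolates from four Marseille teaching hospitals, each from a different patient. Run in duplicate and read after 48 h at 30°C. QC strains were C. krusei ATCC 6258 and C. parapsilosis ATCC 22019. Trailing, paradoxical growth and clear endpoints were scored from growth relative to the MIC.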

Candida albicans [3] = assay: Antimicrobial activity against Candida albicans isolate 6 after 48 hrs by broth microdilution assay; settings: isolate 6, 48 h; procedure, shortened: as §1
Candida albicans [4] = assay: Antimicrobial activity against Candida albicans isolate 15 after 48 hrs by broth microdilution assay; settings: isolate 15, 48 h; procedure, shortened: as §1
Candida albicans [5] = assay: Antimicrobial activity against Candida albicans isolate 11 after 48 hrs by broth microdilution assay; settings: isolate 11, 48 h; procedure, shortened: as §1
Candida albicans [6] = assay: Antimicrobial activity against Candida albicans isolate 17 after 48 hrs by Etest method; settings: isolate 17, 48 h; procedure, shortened: as §2
Candida albicans [7] = assay: Antimicrobial activity against Candida albicans isolate 14 after 48 hrs by Etest method; settings: isolate 14, 48 h; procedure, shortened: as §2
Candida albicans [8] = assay: Antimicrobial activity against Candida albicans isolate 22 after 48 hrs by broth microdilution assay; settings: isolate 22, 48 h; procedure, shortened: as §1
Candida albicans [9] = assay: Antimicrobial activity against Candida albicans isolate 27 after 48 hrs by broth microdilution assay; settings: isolate 27, 48 h; procedure, shortened: as §1
Candida albicans [10] = assay: Antimicrobial activity against Candida albicans isolate 3 after 48 hrs by broth microdilution assay; settings: isolate 3, 48 h; procedure, shortened: as §1
Candida albicans [11] = assay: Antimicrobial activity against Candida albicans isolate 19 after 48 hrs by Etest method; settings: isolate 19, 48 h; procedure, shortened: as §2
Candida albicans [12] = assay: Antimicrobial activity against Candida albicans isolate 4 after 48 hrs by Etest method; settings: isolate 4, 48 h; procedure, shortened: as §2
Candida albicans [13] = assay: Antimicrobial activity against Candida albicans isolate 14 after 48 hrs by broth microdilution assay; settings: isolate 14, 48 h; procedure, shortened: as §1
Candida albicans [14] = assay: Antimicrobial activity against Candida albicans isolate 6 after 48 hrs by Etest method; settings: isolate 6, 48 h; procedure, shortened: as §2
Candida albicans [15] = assay: Antimicrobial activity against Candida albicans isolate 16 after 48 hrs by Etest method; settings: isolate 16, 48 h; procedure, shortened: as §2
Candida albicans [16] = assay: Antimicrobial activity against Candida albicans isolate 8 after 48 hrs by Etest method; settings: isolate 8, 48 h; procedure, shortened: as §2
Candida albicans [17] = assay: Antimicrobial activity against Candida albicans isolate 2 after 48 hrs by broth microdilution assay; settings: isolate 2, 48 h; procedure, shortened: as §1
Candida albicans [18] = assay: Antimicrobial activity against Candida albicans isolate 9 after 48 hrs by broth microdilution assay; settings: isolate 9, 48 h
Procedure, shortened: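 Sensititre Yeast One broth microdilution used per manufacturer. It matches the CLSI method except for the alamarBlue read-out and RPMI 1640 with 2% glucose. Read after 48 h at 30°C. Testing done in duplicate. QC strains: C. krusei ATCC 6258 and C. parapsilosis ATCC 22019. Paradoxical growth and trailing were scored separately.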

Candida albicans [19] = assay: Antimicrobial activity against Candida albicans isolate 13 after 48 hrs by broth microdilution assay; settings: isolate 13, 48 h; procedure, shortened: as §1
Candida albicans [20] = assay: Antimicrobial activity against Candida albicans isolate 25 after 48 hrs by Etest method; settings: isolate 25, 48 h; procedure, shortened: as §2
Candida albicans [21] = assay: Antimicrobial activity against Candida albicans isolate 25 after 48 hrs by broth microdilution assay; settings: isolate 25, 48 h; procedure, shortened: as §1
Candida albicans [22] = assay: Antimicrobial activity against Candida albicans isolate 1 after 48 hrs by Etest method; settings: isolate 1, 48 h; procedure, shortened: as §2
Candida albicans [23] = assay: Antimicrobial activity against Candida albicans isolate 26 after 48 hrs by broth microdilution assay; settings: isolate 26, 48 h; procedure, shortened: as §1
Candida albicans [24] = assay: Antimicrobial activity against Candida albicans isolate 20 after 48 hrs by broth microdilution assay; settings: isolate 20, 48 h; procedure, shortened: as §1
Candida albicans [25] = assay: Antimicrobial activity against Candida albicans isolate 19 after 48 hrs by broth microdilution assay; settings: isolate 19, 48 h; procedure, shortened: as §1
Candida albicans [26] = assay: Antimicrobial activity against Candida albicans isolate 26 after 48 hrs by Etest method; settings: isolate 26, 48 h; procedure, shortened: as §2
Candida albicans [27] = assay: Antimicrobial activity against Candida albicans isolate 18 after 48 hrs by broth microdilution assay; settings: isolate 18, 48 h; procedure, shortened: as §1
Candida albicans [28] = assay: Antimicrobial activity against Candida albicans isolate 5 after 48 hrs by broth microdilution assay; settings: isolate 5, 48 h; procedure, shortened: as §1
Candida albicans [29] = assay: Antimicrobial activity against Candida albicans isolate 22 after 48 hrs by Etest method; settings: isolate 22, 48 h; procedure, shortened: as §2
Candida albicans [30] = assay: Antimicrobial activity against Candida albicans isolate 4 after 48 hrs by broth microdilution assay; settings: isolate 4, 48 h; procedure, shortened: as §1
Candida albicans [31] = assay: Antimicrobial activity against Candida albicans isolate 24 after 48 hrs by broth microdilution assay; settings: isolate 24, 48 h; procedure, shortened: as §1
Candida albicans [32] = assay: Antimicrobial activity against Candida albicans isolate 17 after 48 hrs by broth microdilution assay; settings: isolate 17, 48 h; procedure, shortened: as §1
Candida albicans [33] = assay: Antimicrobial activity against Candida albicans isolate 3 after 48 hrs by Etest method; settings: isolate 3, 48 h; procedure, shortened: as §2
Candida albicans [34] = assay: Antimicrobial activity against Candida albicans isolate 23 after 48 hrs by Etest method; settings: isolate 23, 48 h; procedure, shortened: as §2
Candida albicans [35] = assay: Antimicrobial activity against Candida albicans isolate 27 after 48 hrs by Etest method; settings: isolate 27, 48 h; procedure, shortened: as §2
Candida albicans [36] = assay: Antimicrobial activity against Candida albicans isolate 11 after 48 hrs by Etest method; settings: isolate 11, 48 h; procedure, shortened: as §2
Candida albicans [37] = assay: Antimicrobial activity against Candida albicans isolate 1 after 48 hrs by broth microdilution assay; settings: isolate 1, 48 h; procedure, shortened: as §1
Candida albicans [38] = assay: Antimicrobial activity against Candida albicans isolate 21 after 48 hrs by broth microdilution assay; settings: isolate 21, 48 h; procedure, shortened: as §1
Candida albicans [39] = assay: Antimicrobial activity against Candida albicans isolate 7 after 48 hrs by broth microdilution assay; settings: isolate 7, 48 h; procedure, shortened: as §1
Candida albicans [40] = assay: Antimicrobial activity against Candida albicans isolate 23 after 48 hrs by broth microdilution assay; settings: isolate 23, 48 h; procedure, shortened: as §1
Candida albicans [41] = assay: Antimicrobial activity against Candida albicans isolate 7 after 48 hrs by Etest method; settings: isolate 7, 48 h; procedure, shortened: as §2
Candida albicans [42] = assay: Antimicrobial activity against Candida albicans isolate 24 after 48 hrs by Etest method; settings: isolate 24, 48 h; procedure, shortened: as §2
Candida albicans [43] = assay: Antimicrobial activity against Candida albicans isolate 2 after 48 hrs by Etest method; settings: isolate 2, 48 h; procedure, shortened: as §2
Candida albicans [44] = assay: Antimicrobial activity against Candida albicans isolate 12 after 48 hrs by Etest method; settings: isolate 12, 48 h; procedure, shortened: as §2
Candida albicans [45] = assay: Antimicrobial activity against Candida albicans isolate 13 after 48 hrs by Etest method; settings: isolate 13, 48 h; procedure, shortened: as §2
Candida albicans [46] = assay: Antimicrobial activity against Candida albicans isolate 20 after 48 hrs by Etest method; settings: isolate 20, 48 h; procedure, shortened: as §2
Candida albicans [47] = assay: Antimicrobial activity against Candida albicans isolate 9 after 48 hrs by Etest method; settings: isolate 9, 48 h
Procedure, shortened: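 Caspofungin Etest strip (agar diffusion) applied per manufacturer to a clinical isolate. Plates read after 48 h at 30°C. Testing done in duplicate. QC strains: C. krusei ATCC 6258 and C. parapsilosis ATCC 22019. Paradoxical growth and trailing were scored as separate endpoint phenotypes.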

Candida albicans [48] = assay: Antimicrobial activity against Candida albicans isolate 21 after 48 hrs by Etest method; settings: isolate 21, 48 h; procedure, shortened: as §2
Candida albicans [49] = assay: Antimicrobial activity against Candida albicans isolate 16 after 48 hrs by broth microdilution assay; settings: isolate 16, 48 h; procedure, shortened: as §1
Candida albicans [50] = assay: Antimicrobial activity against Candida albicans isolate 18 after 48 hrs by Etest method; settings: isolate 18, 48 h; procedure, shortened: as §2
Candida albicans [51] = assay: Antimicrobial activity against Candida albicans isolate 15 after 48 hrs by Etest method; settings: isolate 15, 48 h; procedure, shortened: as §2
Candida albicans [52] = assay: Antimicrobial activity against Candida albicans isolate 8 after 48 hrs by broth microdilution assay; settings: isolate 8, 48 h; procedure, shortened: as §1

MIC (Candida albicans [1]): 0.064 µg/mL (≈ 0.0585 µM)
MIC (Candida albicans [2]): 0.064 µg/mL (≈ 0.0585 µM)
MIC (Candida albicans [3]): 0.125 µg/mL (≈ 0.114 µM)
MIC (Candida albicans [4]): 0.016 µg/mL (≈ 0.0146 µM)
MIC (Candida albicans [5]): 0.094 µg/mL (≈ 0.086 µM)
MIC (Candida albicans [6]): 0.125 µg/mL (≈ 0.114 µM)
MIC (Candida albicans [7]): 0.032 µg/mL (≈ 0.0293 µM)
MIC (Candida albicans [8]): 0.125 µg/mL (≈ 0.114 µM)
MIC (Candida albicans [9]): 0.047 µg/mL (≈ 0.043 µM)
MIC (Candida albicans [10]): 0.032 µg/mL (≈ 0.0293 µM)
MIC (Candida albicans [11]): 0.75 µg/mL (≈ 0.686 µM)
MIC (Candida albicans [12]): 0.032 µg/mL (≈ 0.0293 µM)
MIC (Candida albicans [13]): 0.032 µg/mL (≈ 0.0293 µM)
MIC (Candida albicans [14]): 0.125 µg/mL (≈ 0.114 µM)
MIC (Candida albicans [15]): 0.032 µg/mL (≈ 0.0293 µM)
MIC (Candida albicans [16]): 0.125 µg/mL (≈ 0.114 µM)
MIC (Candida albicans [17]): 0.032 µg/mL (≈ 0.0293 µM)
MIC (Candida albicans [18]): 0.047 µg/mL (≈ 0.043 µM)
MIC (Candida albicans [19]): 0.023 µg/mL (≈ 0.021 µM)
MIC (Candida albicans [20]): 0.064 µg/mL (≈ 0.0585 µM)
MIC (Candida albicans [21]): 0.064 µg/mL (≈ 0.0585 µM)
MIC (Candida albicans [22]): 0.008 µg/mL (≈ 0.00732 µM)
MIC (Candida albicans [23]): 0.094 µg/mL (≈ 0.086 µM)
MIC (Candida albicans [24]): 0.032 µg/mL (≈ 0.0293 µM)
MIC (Candida albicans [25]): 0.75 µg/mL (≈ 0.686 µM)
MIC (Candida albicans [26]): 0.094 µg/mL (≈ 0.086 µM)
MIC (Candida albicans [27]): 0.094 µg/mL (≈ 0.086 µM)
MIC (Candida albicans [28]): 0.064 µg/mL (≈ 0.0585 µM)
MIC (Candida albicans [29]): 0.125 µg/mL (≈ 0.114 µM)
MIC (Candida albicans [30]): 0.032 µg/mL (≈ 0.0293 µM)
MIC (Candida albicans [31]): 0.064 µg/mL (≈ 0.0585 µM)
MIC (Candida albicans [32]): 0.125 µg/mL (≈ 0.114 µM)
MIC (Candida albicans [33]): 0.032 µg/mL (≈ 0.0293 µM)
MIC (Candida albicans [34]): 0.064 µg/mL (≈ 0.0585 µM)
MIC (Candida albicans [35]): 0.047 µg/mL (≈ 0.043 µM)
MIC (Candida albicans [36]): 0.094 µg/mL (≈ 0.086 µM)
MIC (Candida albicans [37]): 0.008 µg/mL (≈ 0.00732 µM)
MIC (Candida albicans [38]): 0.064 µg/mL (≈ 0.0585 µM)
MIC (Candida albicans [39]): 0.064 µg/mL (≈ 0.0585 µM)
MIC (Candida albicans [40]): 0.064 µg/mL (≈ 0.0585 µM)
MIC (Candida albicans [41]): 0.064 µg/mL (≈ 0.0585 µM)
MIC (Candida albicans [42]): 0.064 µg/mL (≈ 0.0585 µM)
MIC (Candida albicans [43]): 0.032 µg/mL (≈ 0.0293 µM)
MIC (Candida albicans [44]): 0.064 µg/mL (≈ 0.0585 µM)
MIC (Candida albicans [45]): 0.023 µg/mL (≈ 0.021 µM)
MIC (Candida albicans [46]): 0.032 µg/mL (≈ 0.0293 µM)
MIC (Candida albicans [47]): 0.047 µg/mL (≈ 0.043 µM)
MIC (Candida albicans [48]): 0.064 µg/mL (≈ 0.0585 µM)
MIC (Candida albicans [49]): 0.032 µg/mL (≈ 0.0293 µM)
MIC (Candida albicans [50]): 0.094 µg/mL (≈ 0.086 µM)
MIC (Candida albicans [51]): 0.016 µg/mL (≈ 0.0146 µM)
MIC (Candida albicans [52]): 0.125 µg/mL (≈ 0.114 µM)
SMILES: CC[C@H](C)C[C@H](C)CCCCCCCCC(=O)N[C@H]1C[C@@H](O)[C@@H](NCCN)NC(=O)[C@@H]2[C@@H](O)CCN2C(=O)[C@H]([C@H](O)CCN)NC(=O)[C@H]([C@H](O)[C@@H](O)c2ccc(O)cc2)NC(=O)[C@@H]2C[C@@H](O)CN2C(=O)[C@H]([C@@H](C)O)NC1=O [CASPOFUNGIN]
